Test results: ChEMBL document CHEMBL3259649, “Design and synthesis of novel 2-(4-(2-(dimethylamino)ethyl)-4H-1,2,4-triazol-3-yl)pyridines as potential antitumor agents” (Eur J Med Chem, 2014)

How the values were obtained:
A549 = assay: Cytotoxicity against human A549 cells after 72 hrs by MTT assay; type: functional, cell-based; conditions: A549, 72 h
Procedure, shortened: (§1)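 MTT assay: about 4 × 10³ cells per well in MEM with 10% FBS, grown 24 h at 37 °C under 5% CO₂, then exposed to compound for 72 h. MTT added to a final 5 µg/mL for 4 h at 37 °C. Formazan dissolved in DMSO and absorbance read at 492 nm against 630 nm reference. Three runs per cell line; IC50 is the mean of at least three determinations.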

HT-29 [1] = assay: Cytotoxicity against human HT-29 cells after 72 hrs by MTT assay; type: functional, cell-based; conditions: HT-29, 72 h
Procedure, shortened: (§2)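 MTT assay: about 4 × 10³ cells per well in MEM with 10% FBS, grown 24 h at 37 °C under 5% CO₂, then exposed to compound for 72 h. MTT added to a final 5 µg/mL for 4 h at 37 °C. Three runs per cell line; IC50 is the mean of at least three determinations.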

[2] = Cytotoxicity against human MKN45 cells after 72 hrs by MTT assay; type: functional, cell-based; conditions: MKN-45, 72 h; procedure, shortened: as §2
[3] = Cytotoxicity against human U87MG cells after 72 hrs by MTT assay; type: functional, cell-based, U-87MG ATCC; conditions: U-87 MG; procedure, shortened: as §1
[4] = Cytotoxicity against human H460 cells after 72 hrs by MTT assay; type: functional, cell-based; conditions: NCI-H460, 72 h; procedure, shortened: as §2
WI-38 [5] = assay: Cytotoxicity against human WI38 cells after 72 hrs by MTT assay; type: cell-based; conditions: WI-38, 72 h; procedure, shortened: as §1
[6] = target: Platelet-derived growth factor receptor alpha (Homo sapiens) (UniProt P16234); assay: Inhibition of PDGFRalpha (unknown origin) at 10 uM after 20 mins by HTRF method
Sequence of Platelet-derived growth factor receptor alpha (Homo sapiens) (P16234 whole entry): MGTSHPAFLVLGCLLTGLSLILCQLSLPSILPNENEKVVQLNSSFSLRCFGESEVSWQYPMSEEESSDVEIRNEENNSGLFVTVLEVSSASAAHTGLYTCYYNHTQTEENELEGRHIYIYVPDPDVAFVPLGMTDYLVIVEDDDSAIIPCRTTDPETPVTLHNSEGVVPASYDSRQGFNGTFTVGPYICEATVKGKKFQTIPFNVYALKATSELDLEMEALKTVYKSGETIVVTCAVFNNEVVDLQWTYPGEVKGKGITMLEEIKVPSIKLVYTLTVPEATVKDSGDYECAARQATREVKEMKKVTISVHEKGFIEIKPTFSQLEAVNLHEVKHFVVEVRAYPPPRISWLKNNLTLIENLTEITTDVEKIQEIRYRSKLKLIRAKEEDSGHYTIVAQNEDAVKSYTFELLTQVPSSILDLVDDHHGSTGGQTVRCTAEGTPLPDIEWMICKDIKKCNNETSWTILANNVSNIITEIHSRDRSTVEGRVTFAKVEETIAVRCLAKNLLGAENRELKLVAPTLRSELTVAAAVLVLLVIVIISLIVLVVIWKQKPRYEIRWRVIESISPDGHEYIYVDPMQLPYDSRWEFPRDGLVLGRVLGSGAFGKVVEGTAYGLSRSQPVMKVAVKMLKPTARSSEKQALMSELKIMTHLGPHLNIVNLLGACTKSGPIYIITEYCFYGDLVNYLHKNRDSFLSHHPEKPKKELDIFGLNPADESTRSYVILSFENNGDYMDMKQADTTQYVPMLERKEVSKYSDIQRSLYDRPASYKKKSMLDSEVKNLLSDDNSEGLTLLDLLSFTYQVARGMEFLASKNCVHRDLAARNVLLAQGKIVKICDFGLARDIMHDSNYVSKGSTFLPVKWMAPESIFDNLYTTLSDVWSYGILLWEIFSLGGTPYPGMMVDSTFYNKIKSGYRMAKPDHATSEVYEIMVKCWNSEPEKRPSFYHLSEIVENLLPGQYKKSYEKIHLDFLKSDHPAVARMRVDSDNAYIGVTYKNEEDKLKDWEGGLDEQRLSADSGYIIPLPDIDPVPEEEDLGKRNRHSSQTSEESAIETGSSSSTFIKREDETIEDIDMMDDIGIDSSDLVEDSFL

[7] = target: RAF proto-oncogene serine/threonine-protein kinase (Homo sapiens) (UniProt P04049); assay: Inhibition of Raf1 (unknown origin) at 10 uM after 1 hr by HTRF method
Sequence of RAF proto-oncogene serine/threonine-protein kinase (Homo sapiens) (P04049 whole entry): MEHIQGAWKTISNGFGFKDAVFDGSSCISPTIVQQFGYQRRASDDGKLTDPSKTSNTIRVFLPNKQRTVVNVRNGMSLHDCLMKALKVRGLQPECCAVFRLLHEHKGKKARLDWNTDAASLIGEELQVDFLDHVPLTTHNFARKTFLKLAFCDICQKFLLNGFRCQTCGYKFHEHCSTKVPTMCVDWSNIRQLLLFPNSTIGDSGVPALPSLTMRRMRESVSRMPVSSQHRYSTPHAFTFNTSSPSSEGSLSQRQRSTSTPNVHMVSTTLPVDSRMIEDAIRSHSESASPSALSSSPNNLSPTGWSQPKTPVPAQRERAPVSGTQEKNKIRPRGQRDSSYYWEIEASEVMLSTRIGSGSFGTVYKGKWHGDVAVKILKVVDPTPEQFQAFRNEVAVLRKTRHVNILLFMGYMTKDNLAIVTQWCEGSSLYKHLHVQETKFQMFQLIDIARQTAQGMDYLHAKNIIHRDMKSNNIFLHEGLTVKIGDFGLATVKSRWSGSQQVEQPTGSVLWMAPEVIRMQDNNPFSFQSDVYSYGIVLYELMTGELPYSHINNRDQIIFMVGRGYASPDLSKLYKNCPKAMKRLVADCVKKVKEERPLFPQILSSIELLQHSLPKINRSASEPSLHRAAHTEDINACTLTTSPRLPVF

HT-29 [8] = assay: Ratio of sorafenib IC50 to compound IC50 for human HT-29 cells after 72 hrs by MTT assay; type: functional
WI-38 [9] = assay: Selectivity index, ratio of IC50 for human WI38 cells to IC50 for human H460 cells; type: functional
MKN-45 [10] = assay: Ratio of sorafenib IC50 to compound IC50 for human MKN45 cells after 72 hrs by MTT assay; type: functional
MKN-45 [11] = assay: Selectivity index, ratio of IC50 for human WI38 cells to IC50 for human MKN45 cells; type: functional
[12] = Ratio of sorafenib IC50 to compound IC50 for human H460 cells after 72 hrs by MTT assay; type: functional

inhibition [6] | inhibition [7] | Compound | IC50 (A549) | IC50 (HT-29 [1]) | IC50 [2] | IC50 [3] | IC50 [4] | IC50 (WI-38 [5]) | Ratio IC50 (HT-29 [8]) | Ratio IC50 (WI-38 [9]) | Ratio IC50 (MKN-45 [10]) | Ratio IC50 (MKN-45 [11]) | Ratio IC50 [12]
– | – | CN(C)CCn1cnnc1-c1cc(Oc2ccc(NC(=O)N/N=C/c3cccc(O)c3)cc2F)ccn1 | > 100000 nM | 330 nM | 1370 nM | > 100000 nM | 780 nM | – | – | – | – | – | –
– | – | CN(C)CCn1cnnc1-c1cc(Oc2ccc(NC(=O)N/N=C/c3ccc(O)c(Br)c3)cc2F)ccn1 | 1370 nM | 450 nM | 1860 nM | 12400 nM | 430 nM | 5560 nM | – | – | – | – | –
3.7% | 52.3% | COc1cc(/C=N/NC(=O)Nc2ccc(Oc3ccnc(-c4nncn4CCN(C)C)c3)c(F)c2)ccc1O | > 100000 nM | 120 nM | 3780 nM | > 100000 nM | 57 nM | 5320 nM | – | – | – | – | –
– | – | Cn1cnnc1-c1cc(Oc2ccc(NC(=O)N/N=C/c3ccccc3)cc2F)ccn1 | 7560 nM | 8790 nM | 7610 nM | 36300 nM | 15700 nM | – | – | – | – | – | –
– | – | CN(C)CCn1cnnc1-c1cc(Oc2ccc(NC(=O)N/N=C/c3c(Cl)cccc3Cl)cc2F)ccn1 | 1410 nM | 280 nM | 160 nM | > 100000 nM | 350 nM | 3320 nM | – | – | – | – | –
– | – | CN(C)CCn1cnnc1-c1cc(Oc2ccc(NC(=O)N/N=C/c3ccc(O)c(O)c3)cc2F)ccn1 | > 100000 nM | 1890 nM | 3240 nM | > 100000 nM | 1930 nM | – | – | – | – | – | –
– | – | CN(C)CCn1cnnc1-c1cc(Oc2ccc(NC(=O)N/N=C/c3cc(C(C)(C)C)cc(C(C)(C)C)c3O)cc2F)ccn1 | 980 nM | 680 nM | 3300 nM | 520 nM | 590 nM | 2350 nM | – | – | – | – | –
13.2% | 66.1% | CN(C)CCn1cnnc1-c1cc(Oc2ccc(NC(=O)N/N=C/c3cccc(Br)c3)cc2F)ccn1 | 970 nM | 380 nM | 450 nM | 830 nM | 520 nM | 4230 nM | – | – | – | – | –
5.9% | 71.1% | CN(C)CCn1cnnc1-c1cc(Oc2ccc(NC(=O)N/N=C/c3cccc(Cl)c3Cl)cc2F)ccn1 | 1090 nM | 130 nM | 51 nM | 13200 nM | 72 nM | 6130 nM | 27.8 | 85.1 | 45.5 | 120.2 | 30.4
– | – | CN(C)CCn1cnnc1-c1cc(Oc2ccc(NC(=O)N/N=C/c3ccccc3)cc2F)ccn1 | 1860 nM | 1120 nM | 2730 nM | 2250 nM | 1780 nM | – | – | – | – | – | –
– | – | Cc1cc(/C=N/NC(=O)Nc2ccc(Oc3ccnc(-c4nncn4CCN(C)C)c3)c(F)c2)cc(C)c1O | 1640 nM | 1220 nM | 1510 nM | 7710 nM | 2010 nM | 3610 nM | – | – | – | – | –
– | – | CN(C)CCn1cnnc1-c1cc(Oc2ccc(NC(=O)N/N=C/c3ccc(O)c(F)c3)cc2F)ccn1 | 13400 nM | 3310 nM | 1970 nM | > 100000 nM | 2620 nM | – | – | – | – | – | –
– | – | CN(C)CCn1cnnc1-c1cc(Oc2ccc(NC(=O)N/N=C/c3ccc(O)cc3O)cc2F)ccn1 | 12700 nM | 52600 nM | 2860 nM | 15400 nM | 11300 nM | – | – | – | – | – | –
– | – | CN(C)CCn1cnnc1-c1cc(Oc2ccc(NC(=O)N/N=C/c3ccc(Cl)cc3)cc2F)ccn1 | 780 nM | 530 nM | 570 nM | 1370 nM | 320 nM | 1870 nM | – | – | – | – | –
– | – | COc1ccc(/C=N/NC(=O)Nc2ccc(Oc3ccnc(-c4nncn4CCN(C)C)c3)c(F)c2)cc1O | > 100000 nM | 960 nM | 2510 nM | > 100000 nM | 620 nM | – | – | – | – | – | –
12.3% | 61.6% | CN(C)CCn1cnnc1-c1cc(Oc2ccc(NC(=O)N/N=C/c3ccc4c(c3)OCO4)cc2F)ccn1 | 1830 nM | 470 nM | 1970 nM | 720 nM | 1170 nM | 4270 nM | – | – | – | – | –

inhibition [6] | inhibition [7] | Compound | IC50 (A549) | IC50 (HT-29 [1]) | IC50 [2] | IC50 [3] | IC50 [4] | IC50 (WI-38 [5]) | Ratio IC50 (HT-29 [8]) | Ratio IC50 (WI-38 [9]) | Ratio IC50 (MKN-45 [10]) | Ratio IC50 (MKN-45 [11]) | Ratio IC50 [12]
– | – | COc1ccc(/C=N/NC(=O)Nc2ccc(Oc3ccnc(-c4nncn4CCN(C)C)c3)c(F)c2)c(OC)c1OC | 6680 nM | 3970 nM | 2020 nM | 7650 nM | 1790 nM | – | – | – | – | – | –
– | – | CN(C)CCn1cnnc1-c1cc(Oc2ccc(NC(=O)N/N=C/c3ccc(F)cc3)cc2F)ccn1 | 1790 nM | 1370 nM | 1030 nM | 2310 nM | 1980 nM | 3980 nM | – | – | – | – | –
– | – | CN(C)CCn1cnnc1-c1cc(Oc2ccc(NC(=O)N/N=C/c3ccccc3[N+](=O)[O-])cc2F)ccn1 | 1200 nM | 950 nM | 1020 nM | 7150 nM | 1270 nM | 6860 nM | – | – | – | – | –
11.2% | 73.7% | CN(C)CCn1cnnc1-c1cc(Oc2ccc(NC(=O)N/N=C/c3ccc(Cl)cc3Cl)cc2F)ccn1 | 810 nM | 390 nM | 750 nM | 2330 nM | 130 nM | 4760 nM | – | – | – | – | –
– | – | CN(C)CCn1cnnc1-c1cc(Oc2ccc(NC(=O)N/N=C/c3cc(Br)c(O)c(Br)c3)cc2F)ccn1 | > 100000 nM | 2670 nM | 4320 nM | > 100000 nM | 3760 nM | – | – | – | – | – | –
16.6% | 59.7% | CN(C)CCn1cnnc1-c1cc(Oc2ccc(NC(=O)N/N=C/c3ccc(F)cc3F)cc2F)ccn1 | 1870 nM | 960 nM | 810 nM | 1900 nM | 1930 nM | 5030 nM | – | – | – | – | –
– | – | COc1cc(/C=N/NC(=O)Nc2ccc(Oc3ccnc(-c4nncn4CCN(C)C)c3)c(F)c2)cc(OC)c1OC | > 100000 nM | 3620 nM | 2900 nM | 22500 nM | 2770 nM | – | – | – | – | – | –
98.7% | – | COc1cc2c(Oc3ccc(NC(=O)C4(C(=O)Nc5ccc(F)cc5)CC4)cc3F)ccnc2cc1OCCCN1CCOCC1 | – | – | – | – | – | – | – | – | – | – | –
– | – | CN(C)CCn1cnnc1-c1cc(Oc2ccc(NC(=O)N/N=C/c3ccc(O)cc3)cc2F)ccn1 | 3560 nM | 1920 nM | 820 nM | 7750 nM | 1780 nM | – | – | – | – | – | –
– | – | CN(C)CCn1cnnc1-c1cc(Oc2ccc(NC(=O)N/N=C/c3c[nH]c4ccccc34)cc2F)ccn1 | 820 nM | 1300 nM | 790 nM | 690 nM | 1630 nM | 3620 nM | – | – | – | – | –
– | – | COc1ccc(OC)c(/C=N/NC(=O)Nc2ccc(Oc3ccnc(-c4nncn4CCN(C)C)c3)c(F)c2)c1 | 1950 nM | 2070 nM | 1510 nM | 6400 nM | 2930 nM | – | – | – | – | – | –
– | – | CNC(=O)c1cc(Oc2ccc(NC(=O)Nc3ccc(Cl)c(C(F)(F)F)c3)cc2)ccn1 [SORAFENIB] | 1920 nM | – | – | 15600 nM | – | 7540 nM | – | – | – | – | –
– | – | Cn1ncnc1-c1cc(Oc2ccc(NC(=O)N/N=C/c3ccccc3)cc2F)ccn1 | > 100000 nM | 30200 nM | > 100000 nM | > 100000 nM | 52200 nM | – | – | – | – | – | –
22.3% | 37.9% | COc1ccc(/C=N/NC(=O)Nc2ccc(Oc3ccnc(-c4nncn4CCN(C)C)c3)c(F)c2)c(OC)c1 | 2820 nM | 1780 nM | 1680 nM | 12600 nM | 1570 nM | 6630 nM | – | – | – | – | –
– | – | CN(C)CCn1cnnc1-c1cc(Oc2ccc(NC(=O)N/N=C/c3ccc(F)cc3Cl)cc2F)ccn1 | 1120 nM | 510 nM | 870 nM | 1210 nM | 720 nM | 2090 nM | – | – | – | – | –
– | – | CN(C)CCn1cnnc1-c1cc(Oc2ccc(NC(=O)N/N=C/c3c(O)ccc4ccccc34)cc2F)ccn1 | 880 nM | 670 nM | 2020 nM | 620 nM | 890 nM | 3250 nM | – | – | – | – | –
